# Published values collected from several papers.
# Compare with care: the assays were run in different laboratories.
# Cell line: A549
# Read-out: cell growth or viability
SMILES,technique,time,IC50
COc1cccc2c1C(=O)c1c(O)c3c(c(O)c1C2=O)C[C@@](O)(C(=O)CO)C[C@@H]3O[C@H]1C[C@H](N)[C@H](O)[C@H](C)O1,MTT,24 h,0.69 µg/mL
COc1cccc(NC(=O)Nc2nc3cc(-c4ccc5ncn(CC(=O)N6CCOCC6)c(=O)c5c4)ccc3s2)c1,MTT,72 h,> 20 µM
Cc1sc2c(c1C)C(c1ccc(Cl)cc1)=N[C@@H](CC(=O)NCCCCNC(=O)COc1cccc3c1C(=O)N(C1CCC(=O)NC1=O)C3=O)c1nnc(C)n1-2 (stereo partly drawn),CCK-8,72 h,> 10 µM
O=C(N[C@@H](CSCc1ccccc1)C(=O)NO)c1ccccc1,MTT,48 h,201 µM
Cc1ccccc1NC(=O)Nc1ccc(-c2ccc3ncn(Cc4ccccc4)c(=O)c3c2)cn1,CCK-8,72 h,0.98 µM
OC1CCN(c2ccc(/C=N/NC(=S)NCc3ccccc3)cc2)CC1,MTT,24 h,4.25 µM
CCCCC(=O)Nc1ccc(-c2ccc3ncn(C4CC4)c(=O)c3c2)cn1,CCK-8,72 h,> 10 µM
Cc1cc(NS(=O)(=O)c2ccc(NC(=O)/C(C#N)=C/c3ccncc3)cc2)no1,MTT,48 h,196 µM
Cc1cccc(C)c1NC(=S)N/N=C/c1ccc(N2CCC(O)CC2)cc1,MTT,24 h,1.56 µM
COc1cc(C2C3=C(Nc4nc(SC)[nH]c(=O)c42)c2ccccc2C3=O)ccc1O (stereo not drawn),MTT,72 h,> 1000 µM
CCCn1cnc2ccc(-c3ccc(N4CCCCCC4=O)nc3)cc2c1=O,CCK-8,72 h,> 10 µM
NNc1nc2ccc(Br)cc2c(=O)n1-c1ccc(Cl)cc1,MTT,48 h,79.2 µM
COc1cc(CNc2ccc(C(=O)O)cc2)ccc1O,resazurin,72 h,> 100 µM
CCCCn1cnc2ccc(-c3ccc(NC(=O)C4CCCC4)nc3)cc2c1=O,CCK-8,72 h,4.58 µM
C/C(=N\C(=S)/N=C(\C)c1c(O)c2ccccc2oc1=O)c1c(O)c2ccccc2oc1=O,MTT,48 h,6.66 µM
O=C(O)c1ccc(NCc2cccc([N+](=O)[O-])c2)cc1,resazurin,72 h,> 100 µM
CNC(=S)N/N=C/c1cccc2cc3ccccc3nc12,MTT,48 h,26.9 µM
O=C(Nc1cccc(C(F)(F)F)c1)Nc1nc2cc(-c3ccc4ncn(CCN5CCOCC5)c(=O)c4c3)ccc2s1,MTT,72 h,1.48 µM
O=C(O)c1ccc(NCc2cccc(O)c2O)cc1,resazurin,72 h,90.7 µM
CCCCCC(=O)Nc1ccc(-c2ccc3ncn(Cc4ccccc4)c(=O)c3c2)cn1,CCK-8,72 h,> 10 µM
O=C1/C(=C/c2ccc3ccccc3c2O)NC(=S)N1c1ccccc1,MTT,,5.2 µg/mL
CC(=NNC(=O)c1cc(-c2ccccc2)n(-c2ccc(S(N)(=O)=O)cc2)n1)c1ccc(Br)cc1,fluorescence,48 h,25.9 µM
Cc1c2c(nn1C)CSCc1cc(n(C)n1)CSc1cc(c3ccccc3c1)OCCCc1c(C(=O)O)n(C)c3c-2c(Cl)ccc13,CCK-8,,50 µM
COc1ccc(NC(=O)Nc2nc3cc(-c4ccc5ncn(CCN(C)C)c(=O)c5c4)ccc3s2)cc1,MTT,72 h,5.46 µM
COc1cccc2c1C(=O)c1c(O)c3c(c(O)c1C2=O)C[C@@](O)(C(=O)CO)C[C@@H]3O[C@H]1C[C@H](N)[C@H](O)[C@H](C)O1,MTT,,0.307 µM
C/C(=N\N=C(/C)c1c(O)c2ccccc2oc1=O)c1c(O)c2ccccc2oc1=O,MTT,48 h,39.5 µM
CCCCn1cnc2ccc(-c3ccc(NC(=O)NC(C)(C)C)nc3)cc2c1=O,CCK-8,72 h,> 10 µM
CC(C)CNC(=S)N/N=C/c1ccc(N2CCC(O)CC2)cc1,MTT,24 h,1.5 µM
C#Cc1cccc(Nc2ncnc3cc(OCCOC)c(OCCOC)cc23)c1,MTT,48 h,17.3 µM
Cc1cccc(NC(=O)Cn2cc(COc3ncnc4[nH]cnc34)nn2)c1,MTT,,> 100 µM
O=C(C=Cc1ccc(OCCCOc2ccc(C=CC(=O)c3cccs3)cc2)cc1)c1cccs1,MTT,48 h,92.4 µM
CCCCn1cnc2ccc(-c3ccc(NC(=O)NCc4ccccc4)nc3)cc2c1=O,CCK-8,72 h,0.38 µM
CC(C)[C@@H]1NC(=O)[C@@H](CCCNC(=N)N)NC(=O)[C@H]([C@@H](C)O)NC(=O)[C@@H](CCCN)NC(=O)[C@H](Cc2ccccc2)NC(=O)[C@@H](Cc2ccc(O)cc2)NC1=O,ATP luminescence,,> 100 µM
COc1ccc(NC(=S)N/N=C/c2cccc3cc4ccccc4nc23)cc1,MTT,48 h,17.8 µM
CCC(=O)Nc1nc2cc(-c3ccc4ncn(Cc5ccccc5)c(=O)c4c3)ccc2s1,MTT,72 h,> 20 µM
CNCc1cc(OC)cc2c1CN(c1cccc(-c3nncn3C(C)CC(F)(F)F)n1)C2=O (stereo not drawn),CCK-8,,> 10 µM
CN(C)c1ccc(Nc2nc(-c3ccncc3)nc3c2CC(N)CC3)cc1 (stereo not drawn),MTT,,17.1 µM
OC1CCN(c2ccc(/C=N/NC(=S)Nc3ccc(F)cc3)cc2)CC1,MTT,24 h,2.81 µM
NS(=O)(=O)c1ccc(-n2nc(C(=O)NN=Cc3ccccc3O)cc2-c2ccccc2)cc1,fluorescence,48 h,9.25 µM
O=C(NO)Nc1nc2c(Cl)cc(Cl)cc2c(=O)n1-c1ccc(Cl)cc1,MTT,48 h,> 200 µM
O=C(O)c1ccc(NCc2ccc(Cl)cc2)cc1,resazurin,72 h,> 100 µM
CCc1oc2cc(S(=O)(=O)Nc3ccc(S(=O)(=O)Nc4nccs4)cc3)ccc2c1C(=O)c1cc(Br)c(O)c(Br)c1,MTT,96 h,226 µM
CC1=CC(=O)C(C(C)C)=CC1=O,SRB,48 h,11.1 µM
CCCCNC(=O)Nc1nc2cc(-c3ccc4ncn(Cc5ccccc5)c(=O)c4c3)ccc2s1,MTT,72 h,6.27 µM
O=C(NO)Nc1nc2ccc(Br)cc2c(=O)n1-c1ccccc1,MTT,48 h,28 µM
O=C(Nc1ccc(F)cc1)Nc1nc2cc(-c3ccc4ncn(CCC5CCCCC5)c(=O)c4c3)ccc2s1,MTT,72 h,9.1 µM
Cc1ccc(NNc2nc3ccc(Br)cc3c(=O)n2-c2ccccc2)cc1,MTT,48 h,17.4 µM
COc1ccc(C(=O)Nc2nc3cc(-c4ccc5ncn(Cc6ccccc6)c(=O)c5c4)ccc3s2)cc1,MTT,72 h,> 20 µM
CC(C)[C@@H]1NC(=O)[C@@H](CCCNC(=N)N)NC(=O)[C@H]([C@@H](C)O)NC(=O)[C@@H](CCCN)NC(=O)[C@H](Cc2ccccc2)NC(=O)[C@@H](Cc2ccccc2)NC1=O,ATP luminescence,72 h,> 100 µM
CCCCn1cnc2ccc(-c3ccc4sc(NC(=O)Nc5ccc(F)cc5)nc4c3)cc2c1=O,MTT,72 h,1.27 µM
CN1CCC(NC2CCc3[nH]c4c(C(N)=O)ccc(-c5ccccc5Cl)c4c3C2)CC1 (stereo not drawn),,,0.0301 µM
